Data from ChEMBL document CHEMBL1944567, “Synthesis, biological evaluation, and molecular modeling of chalcone derivatives as potent inhibitors of Mycobacterium tuberculosis protein tyrosine phosphatases (PtpA and PtpB)” (J Med Chem, 2012).

Tests used:
[1] = Solubility of the compound; type: physicochemical
[2] = target: T1, Phosphotyrosine-protein phosphatase PTPB (Mycobacterium tuberculosis) (UniProt P96830); experiment: Inhibition of Mycobacterium tuberculosis PTP-B using p-nitrophenyl phosphate as substrate at 25 uM measured for 10 mins by spectrofluorimetry
T1 sequence (whole entry): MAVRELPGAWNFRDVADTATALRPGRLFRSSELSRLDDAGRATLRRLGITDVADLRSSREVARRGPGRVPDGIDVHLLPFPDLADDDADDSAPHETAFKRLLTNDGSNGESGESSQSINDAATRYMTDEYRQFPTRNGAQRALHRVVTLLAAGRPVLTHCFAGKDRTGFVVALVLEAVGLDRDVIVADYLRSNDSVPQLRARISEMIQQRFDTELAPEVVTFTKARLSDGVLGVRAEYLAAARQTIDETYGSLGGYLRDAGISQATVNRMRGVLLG
Procedure, shortened: (§1)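 Single-point screen at 25 μM final compound, added from 1.0 × 10−3 M DMSO stock, with recombinant Mtb PtpA or PtpB (0.4 μg/μL final) in 20 mM imidazole pH 7.0 with 40 mM pNPP. Reaction started by adding enzyme. p-Nitrophenol release read at 410 nm every min for 10 min at 37 °C. Residual activity was taken from the absorbance difference between 6 and 2 min; two experiments, each in triplicate.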

[3] = target: T2, Low molecular weight protein-tyrosine phosphatase A (Mycobacterium tuberculosis) (UniProt P9WIA1); experiment: Inhibition of Mycobacterium tuberculosis PTP-A using p-nitrophenyl phosphate as substrate at 25 uM measured for 10 mins by spectrofluorimetry; procedure, shortened: as §1
T2 sequence (whole entry): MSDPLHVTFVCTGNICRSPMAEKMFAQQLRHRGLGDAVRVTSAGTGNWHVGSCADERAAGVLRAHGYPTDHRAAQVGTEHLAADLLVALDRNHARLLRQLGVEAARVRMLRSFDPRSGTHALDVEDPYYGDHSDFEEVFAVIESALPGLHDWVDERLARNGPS

| SMILES | solubility [1] | inhibition [2] | inhibition [3] |
| --- | --- | --- | --- |
| O=C(/C=C/c1ccc(Cl)c(C(F)(F)F)c1)c1ccc2c(c1)OCO2 | soluble | 0% | 0% |
| COc1cc(OC)c(C(=O)/C=C/c2ccc3c(c2)OCO3)cc1OC | soluble | 29% | 8% |
| COc1ccc(/C=C/C(=O)c2ccc3ccccc3c2)c(OC)c1OC | soluble | 0% | 0% |
| O=C(/C=C/c1c(Cl)cccc1Cl)c1ccc2c(c1)OCO2 | soluble | 0% | 13% |
| O=C(/C=C/c1ccc2ccccc2c1)c1ccc2c(c1)OCO2 | soluble | 15% | 12% |
| Cc1ccc(/C=C/C(=O)c2ccc3c(c2)OCO3)cc1 | soluble | 0% | 14% |
| O=C(/C=C/c1ccccc1F)c1ccc2c(c1)OCO2 | soluble | 0% | 9% |
| COc1ccc(OC)c(/C=C/C(=O)c2ccc3ccccc3c2)c1 | soluble | 0% | 22% |
| O=C(/C=C/c1cccc2ccccc12)c1ccc2c(c1)OCO2 | soluble | 0% | 8% |
| O=C(/C=C/c1ccc(F)cc1)c1ccc2ccccc2c1 | soluble | 14% | 13% |
| O=C(/C=C/c1cc2ccccc2nc1Cl)c1ccc2c(c1)OCO2 | soluble | 0% | 19% |
| CCCCOc1ccc(/C=C/C(=O)c2ccc3ccccc3c2)cc1 | soluble | 17% | 8% |
| O=C(/C=C/c1ccc(Cl)cc1)c1ccc2ccccc2c1 | soluble | 27% | 13% |
| COc1cc(OC)c(/C=C/C(=O)c2ccc3c(c2)OCO3)c(OC)c1 | soluble | 0% | 5% |
| COc1ccc(OC)c(/C=C/C(=O)c2ccc3c(c2)OCO3)c1 | soluble | 0% | 10% |
| O=C(/C=C/c1ccccc1)c1ccc2ccccc2c1 | soluble | 16% | 4% |
| CCCCOc1ccc(/C=C/C(=O)c2ccc3c(c2)OCO3)cc1 | soluble | 0% | 11% |
| O=C(/C=C/c1cccc([N+](=O)[O-])c1)c1ccc2c(c1)OCO2 | soluble | 22% | 23% |
| COc1cc(/C=C/C(=O)c2ccc(Cl)s2)ccc1OCc1ccccc1 | soluble | 19% | 5% |
| O=C(/C=C/c1cccc(Br)c1)c1ccc2ccccc2c1 | soluble | 20% | 0% |
| O=C(/C=C/c1cccc([N+](=O)[O-])c1)c1ccc2ccccc2c1 | soluble | 7% | 12% |
| O=C(/C=C/c1cccc(Br)c1)c1ccc2c(c1)OCO2 | soluble | 0% | 5% |
| O=C(/C=C/c1ccc2c(c1)OCO2)c1ccc2ccccc2c1 | soluble | 0% | 13% |
| O=C(/C=C/c1ccc(Cl)c(Cl)c1)c1ccc2ccccc2c1 | soluble | 28% | 11% |
| O=C(/C=C/c1ccccc1F)c1ccc2ccccc2c1 | soluble | 0% | 23% |
| CN(C)c1ccc(/C=C/C(=O)c2ccc3c(c2)OCO3)cc1 | soluble | 0% | 10% |
| O=C(/C=C/c1ccc(Br)cc1)c1ccc2ccccc2c1 | soluble | 24% | 8% |
| Cc1ccc(/C=C/C(=O)c2ccc3ccccc3c2)cc1 | soluble | 28% | 8% |
